Assay outcomes: PubChem BioAssay, several laboratories
A selection: hits, their analogues and other compounds. The true share with any hit is near 4%.
SENP1 inh – SENP1 (human) catalytic domain inhibition; inhibition, % at 10 µM; recombinant SENP1 catalytic domain, CyPet-SUMO1-YPet FRET cleavage; hit rate 0.21% among 360,000; Q9P0U3;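 active = inhibition at least 30% at 10 µM, raw YFP signal under a set limit, fluorescence ratio 0.5 to 1.5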;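 also: 0% = enzyme with DMSO and 100% = no enzyme wells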
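Assay system – human recombinant His6-tagged SENP1 catalytic domain enzyme · Input – SENP1 enzyme, 20 pM final · Buffer or medium – Tris pH 8 buffer plus EDTA, NaCl, BME, BSA, NP40, catalase · Schedule – 50 min reaction at room temperature · Technique – FRET read of cyan and yellow fluorescence · Control set – no-enzyme wells low, DMSO-plus-enzyme wells high control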
NR3A LBD binder – NR3A (human) ligand-binding domain modulation; NR3A LBD differential scanning fluorimetry, Tm shift; 0% = protein alone, 100% = glycine-bound protein; Tm shift relative to glycine control, % at 25 µM; AID 1259313; hit rate 2.5% among 340,000;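 active = melting temperature shift of at least 10% of the positive control shift, at one fixed dose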
iPSC survival up – enhancers of human iPSC single-cell survival | hiPSC single-cell survival, ATPlite luminescence; 100% = ROCK inhibitor wells, 0% = DMSO | survival enhancement, % at 20 µM | hit rate 0.044% among 360,000 | AID 602274; in the data active = survival enhancement above about 18%;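 also: cells exposed to compounds for 16 hours before the ATP read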
FAS TE block – blocks the thioesterase domain of human fatty acid synthase. hit rate 0.67% among 360,000. recombinant FAS-TE, OMFH fluorogenic substrate, fluorescence endpoint. inhibition, % at 15 µM. P49327;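 active = compounds whose normalised, plate-corrected inhibition of enzyme fluorescence in the single-dose primary screen is 50% or more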;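 also: 0% = DMSO with enzyme and 100% = substrate without enzyme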
Target sequence (P49327 whole entry, looked up, the tested form may be a part): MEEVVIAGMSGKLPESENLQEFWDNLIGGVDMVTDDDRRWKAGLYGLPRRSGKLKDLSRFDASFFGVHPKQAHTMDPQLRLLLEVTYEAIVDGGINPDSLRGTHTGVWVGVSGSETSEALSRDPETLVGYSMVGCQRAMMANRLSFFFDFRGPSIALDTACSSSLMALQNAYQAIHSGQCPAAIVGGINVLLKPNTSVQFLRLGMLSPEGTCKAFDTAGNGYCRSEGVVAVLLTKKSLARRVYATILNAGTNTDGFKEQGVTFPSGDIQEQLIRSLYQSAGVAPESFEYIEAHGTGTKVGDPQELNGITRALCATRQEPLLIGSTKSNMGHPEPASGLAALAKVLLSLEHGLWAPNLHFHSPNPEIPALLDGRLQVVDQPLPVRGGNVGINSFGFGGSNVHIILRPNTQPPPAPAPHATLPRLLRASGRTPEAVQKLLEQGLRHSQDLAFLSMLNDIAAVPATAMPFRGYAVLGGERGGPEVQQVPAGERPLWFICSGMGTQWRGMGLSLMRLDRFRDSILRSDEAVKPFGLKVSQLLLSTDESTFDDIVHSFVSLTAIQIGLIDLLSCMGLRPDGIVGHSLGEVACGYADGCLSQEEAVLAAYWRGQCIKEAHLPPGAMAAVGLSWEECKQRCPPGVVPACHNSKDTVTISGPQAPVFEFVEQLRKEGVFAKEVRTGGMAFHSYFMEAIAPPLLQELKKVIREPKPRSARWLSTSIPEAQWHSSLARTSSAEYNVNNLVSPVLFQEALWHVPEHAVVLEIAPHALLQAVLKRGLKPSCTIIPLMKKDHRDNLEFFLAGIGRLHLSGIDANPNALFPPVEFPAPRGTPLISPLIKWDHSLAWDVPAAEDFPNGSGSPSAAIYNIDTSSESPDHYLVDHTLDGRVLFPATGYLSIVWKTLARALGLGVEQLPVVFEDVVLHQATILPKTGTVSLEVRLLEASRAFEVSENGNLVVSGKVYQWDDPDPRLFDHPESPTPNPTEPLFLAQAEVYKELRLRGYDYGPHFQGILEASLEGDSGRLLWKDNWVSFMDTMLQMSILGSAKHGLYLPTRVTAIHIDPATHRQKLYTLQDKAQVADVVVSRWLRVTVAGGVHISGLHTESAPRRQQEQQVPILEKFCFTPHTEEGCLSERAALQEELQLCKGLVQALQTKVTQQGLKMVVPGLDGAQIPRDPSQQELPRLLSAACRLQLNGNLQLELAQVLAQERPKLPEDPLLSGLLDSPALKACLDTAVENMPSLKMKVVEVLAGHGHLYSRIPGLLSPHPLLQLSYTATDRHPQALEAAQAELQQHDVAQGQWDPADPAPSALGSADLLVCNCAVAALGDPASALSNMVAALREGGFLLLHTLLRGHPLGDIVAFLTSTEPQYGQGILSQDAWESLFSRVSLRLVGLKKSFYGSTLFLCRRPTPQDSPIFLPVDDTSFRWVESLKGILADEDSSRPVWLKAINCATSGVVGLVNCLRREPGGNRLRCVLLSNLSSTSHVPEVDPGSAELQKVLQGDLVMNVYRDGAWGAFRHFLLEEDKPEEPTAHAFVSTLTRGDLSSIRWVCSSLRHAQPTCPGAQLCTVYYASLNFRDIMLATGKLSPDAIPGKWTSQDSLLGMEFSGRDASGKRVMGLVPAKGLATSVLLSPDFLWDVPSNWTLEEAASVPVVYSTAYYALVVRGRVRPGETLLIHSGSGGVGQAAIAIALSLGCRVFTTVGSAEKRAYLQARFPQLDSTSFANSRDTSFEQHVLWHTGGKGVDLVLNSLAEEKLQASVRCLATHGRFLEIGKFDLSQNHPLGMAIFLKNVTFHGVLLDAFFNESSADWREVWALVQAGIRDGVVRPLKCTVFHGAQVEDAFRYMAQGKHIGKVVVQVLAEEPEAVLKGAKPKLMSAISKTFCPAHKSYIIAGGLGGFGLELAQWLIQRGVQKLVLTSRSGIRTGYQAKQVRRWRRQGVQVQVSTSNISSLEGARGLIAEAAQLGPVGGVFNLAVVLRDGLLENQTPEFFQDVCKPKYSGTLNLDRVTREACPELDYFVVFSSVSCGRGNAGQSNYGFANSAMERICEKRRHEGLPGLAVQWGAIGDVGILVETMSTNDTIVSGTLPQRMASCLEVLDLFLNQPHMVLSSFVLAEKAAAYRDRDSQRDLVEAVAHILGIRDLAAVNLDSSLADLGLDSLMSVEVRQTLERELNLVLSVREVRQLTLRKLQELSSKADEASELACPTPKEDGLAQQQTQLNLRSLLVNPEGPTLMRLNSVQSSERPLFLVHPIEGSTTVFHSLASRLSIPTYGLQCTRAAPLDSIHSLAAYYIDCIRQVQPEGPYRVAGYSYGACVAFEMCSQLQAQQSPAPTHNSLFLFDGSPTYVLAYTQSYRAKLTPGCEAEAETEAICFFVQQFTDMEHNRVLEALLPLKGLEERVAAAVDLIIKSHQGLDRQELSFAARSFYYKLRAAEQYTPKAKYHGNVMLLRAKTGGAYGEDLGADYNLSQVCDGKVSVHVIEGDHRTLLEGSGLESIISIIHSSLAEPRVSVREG
Cardio protect – protects H9c2 cardiomyocytes from peroxide injury; H2O2 injury protection, ATPLite, 2 h; protection from H2O2 cell death, % at 20 µM; hit rate 0.63% among 360,000; AID 588492;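 active = compounds giving at least 50% protection of heart cells from peroxide-induced death in the single-dose screen, raw or plate-pattern-corrected value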;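 also: 0% = DMSO wells with peroxide and 100% = DMSO wells without peroxide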
Arr AP2 block – human beta-arrestin and AP2 interaction inhibition; FITC-arrestin peptide / GST-AP2 beads, flow cytometry; AP2 beta2 appendage carries R879A mutation; inhibition, % at 10 µM; hit rate 0.31% among 340,000;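 active = inhibition above a set limit, near 3 SD of compounds lacking own fluorescence, cut at about 54% in these data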;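 also: plate controls were DMSO wells for no effect and 5 µM unlabelled arrestin peptide for full effect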
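System: GST-tagged AP2 beta2-adaptin appendage (R879A) on 4 µm glutathione beads / Reagent: FITC-arrestin peptide, 50 nM / Detection: HyperCyt-sampled flow cytometry, FL1 channel, ex 488/em 535 nm / Timing: 12 min plus 1 h, RT / Buffer or medium: PBS plus Tween 20 (0.05%) and BSA (0.1%)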
Active calls of the source: *.

`CC1CC(C)CN(C(=O)CNC(=O)c2ccc3ccccc3c2)C1` (configuration not stated) gave SENP1 inh 1, NR3A LBD binder 92*, iPSC survival up 0, FAS TE block -1, Cardio protect 1 and Arr AP2 block 2.
`CCc1cc(C(=O)Nc2cc(Cl)ccc2N2CCN(C)CC2)sc1C` gave SENP1 inh 0, NR3A LBD binder 11*, iPSC survival up 0, FAS TE block 4, Cardio protect 12 and Arr AP2 block 9.
For Cc1ccc(S(=O)(=O)Nn2c(O)c(C=C3N=c4ccccc4=N3)sc2=S)cc1 the results were SENP1 inh -11, NR3A LBD binder 7, iPSC survival up 0, FAS TE block -3, Cardio protect 0 and Arr AP2 block 0.
For CC(=O)N1CC2(CC(c3ccc(Cl)cc3Cl)=NO2)CN1c1cccc(Cl)c1 (configuration not stated) the results were SENP1 inh -2, iPSC survival up 1, FAS TE block 19 and Cardio protect -3.
`O=C(Cc1cccs1)Nc1ccc(-c2nc3ccccc3[nH]2)cc1` gave SENP1 inh 3, NR3A LBD binder 32*, iPSC survival up -3, FAS TE block 5, Cardio protect -19 and Arr AP2 block -2.
Screening CCCCOc1ccc(/C=C/C(=O)NCCc2nc3ccccc3[nH]2)cc1 returned SENP1 inh 29, NR3A LBD binder 12*, iPSC survival up -4, FAS TE block 8, Cardio protect -4 and Arr AP2 block -6.
Screening COC(=O)NC(NC(=S)Nc1cccc(C)c1)C(Cl)(Cl)Cl (configuration not stated) returned SENP1 inh -1, NR3A LBD binder -16, iPSC survival up 1, FAS TE block 10, Cardio protect -10 and Arr AP2 block 6.
CC(CCc1ccccc1)NC(=O)COc1ccc(S(=O)(=O)N2CCOCC2)cc1[N+](=O)[O-] (configuration not stated) was read as SENP1 inh 1, NR3A LBD binder 13*, iPSC survival up 0, FAS TE block -3, Cardio protect -10 and Arr AP2 block 1.
`COc1ccc(Nc2sc(C(=O)c3ccc(Cl)cc3)c(N)c2C(=O)Nc2ccccc2OC)cc1` gave SENP1 inh 3, NR3A LBD binder 1, iPSC survival up 1, FAS TE block 16, Cardio protect -15 and Arr AP2 block 6.
CCc1nc2ccc(C(=O)NCCN(C)C)cn2c1N(CC)CCOC was read as SENP1 inh 2, iPSC survival up 0, FAS TE block -8 and Cardio protect 6.
`O=C(NCc1ccco1)Nc1cccc([N+](=O)[O-])c1` gave SENP1 inh 2, NR3A LBD binder 19*, iPSC survival up 7, FAS TE block 19, Cardio protect 0 and Arr AP2 block -6.
CN(C)c1nc(NCc2ccccc2)nc(SCC(=O)Nc2ccc(Cl)c(Cl)c2)n1 was read as SENP1 inh 3, NR3A LBD binder 32*, iPSC survival up -2, FAS TE block 31, Cardio protect -12 and Arr AP2 block -2.
`CC(C)NS(=O)(=O)c1ccc(NC(=S)NC(=O)c2cccc([N+](=O)[O-])c2)cc1` gave SENP1 inh 5, NR3A LBD binder 13*, iPSC survival up -2, FAS TE block 3, Cardio protect -3 and Arr AP2 block 1.
Cc1cc(C(=O)Nn2c(C)nc3ccccc3c2=O)ccc1[N+](=O)[O-] was read as SENP1 inh 0, NR3A LBD binder -1, iPSC survival up 0, FAS TE block -8, Cardio protect 14 and Arr AP2 block -13.
COc1ccc(C(NC(=O)C2CCN(CCOc3ccc(Cl)cc3)CC2)c2cccs2)cc1 (configuration not stated) was read as SENP1 inh -2, iPSC survival up 10, FAS TE block 11 and Cardio protect -4.
`CCc1cc2cccc(C)c2nc1SCC(=O)N1CCN(C(=O)c2ccco2)CC1` gave SENP1 inh 1, NR3A LBD binder -8, iPSC survival up 4, FAS TE block 10, Cardio protect 59* and Arr AP2 block 1.
`Cc1ccc(NC(=O)CCN2C(=O)C3C4CCC(C4)C3C2=O)cc1[N+](=O)[O-]` (configuration not stated) gave SENP1 inh 1, NR3A LBD binder 1, iPSC survival up 0, FAS TE block -4, Cardio protect -4 and Arr AP2 block 16.
O=C(O)CCCN1C(=O)C2C3CCC(C3)C2C1=O (configuration not stated) was read as SENP1 inh 1, iPSC survival up 2, FAS TE block -4 and Cardio protect 0.
Screening COCC(=O)N[C@H]1CC[C@@H](CC(=O)OC)O[C@@H]1CO returned SENP1 inh 2.
`O=C(CC[C@H]1O[C@@H](n2ccc(=O)[nH]c2=O)[C@H](O)[C@@H]1O)N[C@@H](Cc1ccccc1)C(=O)NCC1CCCCC1` gave SENP1 inh 1, iPSC survival up 5, FAS TE block -8 and Cardio protect 1.
`COc1ccc(S(=O)(=O)Nc2ccc3c(c2)C(=O)N([C@H](C)CO)C[C@H](C)[C@@H](CN(C)C(=O)NC2CCCCC2)O3)cc1` gave SENP1 inh 1, NR3A LBD binder -2, iPSC survival up 22*, FAS TE block 0, Cardio protect -1 and Arr AP2 block 1.
For CC(=O)Nc1ccc(S(=O)(=O)Nc2nc3ccccc3nc2-n2ccc(=NC(=O)c3ccc(F)cc3)cc2)cc1 the results were SENP1 inh -36, NR3A LBD binder 36*, iPSC survival up -1, FAS TE block 3, Cardio protect 8 and Arr AP2 block -9.
Screening Cc1ccsc1/C=N/Nc1nc2ccccc2s1 returned SENP1 inh -3, NR3A LBD binder 24*, iPSC survival up -3, FAS TE block 15, Cardio protect -21 and Arr AP2 block 30.
O=C(CSc1nc2ccccc2c(=O)n1-c1ccccc1)N/N=C/C=C/c1ccccc1[N+](=O)[O-] was read as SENP1 inh 1, NR3A LBD binder -1, iPSC survival up 0, FAS TE block 23, Cardio protect -1 and Arr AP2 block 4.
`O=C(CCc1ccc(O)cc1)c1c(O)cc(O)cc1O` gave SENP1 inh -1, NR3A LBD binder 21*, iPSC survival up 2, FAS TE block -1, Cardio protect -7 and Arr AP2 block 6.
Screening Cc1ccc(C(=O)N/C(=C\c2ccco2)C(=O)NCCCN2CCOCC2)cc1C returned SENP1 inh -2, NR3A LBD binder 0, iPSC survival up 1, FAS TE block -2, Cardio protect 0 and Arr AP2 block 21.
O=C(Nc1ccc(C(O)c2ccccc2)cc1)[C@H]1C[C@H](O)[C@@H](CO)O1 (some centres not stated) was read as SENP1 inh 2, iPSC survival up -2, FAS TE block -10 and Cardio protect -4.
`O=C(Nc1ccc([N+](=O)[O-])cc1)C(c1ccccc1)c1ccccc1` gave SENP1 inh 1, iPSC survival up 0, FAS TE block 33 and Cardio protect -8.
For O=C(Nc1ccc(-c2noc(-c3cccs3)n2)cc1)c1cccnc1 the results were SENP1 inh -3, NR3A LBD binder 28*, iPSC survival up -1, FAS TE block 13, Cardio protect 64* and Arr AP2 block 2.
